Test results from ChEMBL document CHEMBL2380270, “Radiosynthesis and first evaluation in mice of [(18)F]NS14490 for molecular imaging of α7 nicotinic acetylcholine receptors” (Bioorg Med Chem, 2013).

Assays:
Format in all cases: ADME, organism-based
Pancreas = test: Biodistribution in CD1 mouse pancreas at 200 to 300 kBq, iv measured at 60 mins by gamma counting analysis in presence of SSR180711; conditions: in vivo, 1 h
Summary of the method: (§1)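 Blocking design in female CD-1 mice, n = 7 per group. The blocker was given at 10 mg kg^-1 i.p. in 0.9% saline 10 min before i.v. 200–300 kBq [18F]radiotracer. Mice were killed at 60 min p.i. and organs weighed and gamma-counted as % ID per g wet weight. Blocked groups were compared with controls by two-tailed independent Student's t test.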

Mus musculus [1] = test: Biodistribution in CD1 mouse thymus at 200 to 300 kBq, iv measured at 60 mins by gamma counting analysis; conditions: in vivo, 1 h
Summary of the method: (§2)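 Female CD-1 mice given 200–300 kBq tracer intravenously. Animals anaesthetised for blood and urine sampling, then killed by cervical dislocation at 5, 15, 30 or 60 min (n = 3 per time; n = 7 at 60 min). Organs removed and weighed, activity gamma-counted, expressed as % injected dose per g wet weight. Blocking arm: 10 mg/kg i.p. in 0.9% saline, 10 min before tracer; two-tailed unpaired t test versus control.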

Heart = test: Biodistribution in CD1 mouse heart at 200 to 300 kBq, iv measured at 15 mins by gamma counting analysis; conditions: in vivo, 0.25 h
Summary of the method: (§3)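 Female CD-1 mice, 200–300 kBq radiotracer given iv, n = 3 per time point. Animals anaesthetised for blood and urine sampling, then killed by cervical dislocation at 5, 15, 30 or 60 min p.i. Organs removed, weighed and gamma-counted; uptake expressed as % injected dose per g wet tissue.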

Lung [2] = test: Biodistribution in CD1 mouse lung at 200 to 300 kBq, iv measured at 60 mins by gamma counting analysis in presence of SSR180711; conditions: in vivo, 1 h; summary of the method: as §1
Mus musculus [3] = test: Biodistribution in CD1 mouse small intestine at 200 to 300 kBq, iv measured at 60 mins by gamma counting analysis; conditions: in vivo, 1 h
Summary of the method: (§4)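 Female CD-1 mice received 200–300 kBq [18F]radiotracer intravenously. Blood and urine were sampled under anaesthesia, then mice were killed by cervical dislocation at 5, 15, 30 or 60 min p.i. (n = 3; control at 60 min n = 7). Organs were removed and weighed, activity was gamma-counted, and uptake was expressed as % injected dose per g wet tissue.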

Stomach [4] = test: Biodistribution in CD1 mouse stomach at 200 to 300 kBq, iv measured at 30 mins by gamma counting analysis; conditions: in vivo, 0.5 h; summary of the method: as §4
Mus musculus [5] = test: Biodistribution in CD1 mouse small intestine at 200 to 300 kBq, iv measured at 30 mins by gamma counting analysis; conditions: in vivo, 0.5 h; summary of the method: as §4
[6] = Biodistribution in CD1 mouse urine at 200 to 300 kBq, iv measured at 60 mins by gamma counting analysis; conditions: in vivo, 1 h; summary of the method: as §2
Liver [7] = test: Biodistribution in CD1 mouse liver at 200 to 300 kBq, iv measured at 60 mins by gamma counting analysis in presence of SSR180711; conditions: in vivo, 1 h; summary of the method: as §1
[8] = Biodistribution in CD1 mouse urine at 200 to 300 kBq, iv measured at 30 mins by gamma counting analysis; conditions: in vivo, 0.5 h; summary of the method: as §2
Femur = test: Biodistribution in CD1 mouse femur at 200 to 300 kBq, iv measured at 30 mins by gamma counting analysis; conditions: in vivo, 0.5 h; summary of the method: as §3
Lung [9] = test: Biodistribution in CD1 mouse lung at 200 to 300 kBq, iv measured at 15 mins by gamma counting analysis; conditions: in vivo, 0.25 h; summary of the method: as §4
Muscle tissue [10] = test: Biodistribution in CD1 mouse muscle at 200 to 300 kBq, iv measured at 60 mins by gamma counting analysis in presence of SSR180711; conditions: in vivo, 1 h; summary of the method: as §1
Stomach [11] = test: Biodistribution in CD1 mouse stomach at 200 to 300 kBq, iv measured at 5 mins by gamma counting analysis; conditions: in vivo; summary of the method: as §4
Blood [12] = test: Biodistribution in CD1 mouse blood at 200 to 300 kBq, iv measured at 5 mins by gamma counting analysis; conditions: in vivo; summary of the method: as §3
Kidney = test: Biodistribution in CD1 mouse kidney at 200 to 300 kBq, iv measured at 60 mins by gamma counting analysis; conditions: in vivo, 1 h; summary of the method: as §3
Lung [13] = test: Biodistribution in CD1 mouse lung at 200 to 300 kBq, iv measured at 5 mins by gamma counting analysis; conditions: in vivo; summary of the method: as §4
Urinary bladder = test: Biodistribution in CD1 mouse bladder at 200 to 300 kBq, iv measured at 15 mins by gamma counting analysis; conditions: in vivo, 0.25 h; summary of the method: as §3
Muscle tissue [14] = test: Biodistribution in CD1 mouse muscle at 200 to 300 kBq, iv measured at 60 mins by gamma counting analysis; conditions: in vivo, 1 h; summary of the method: as §4
Spleen [15] = test: Biodistribution in CD1 mouse spleen at 200 to 300 kBq, iv measured at 60 mins by gamma counting analysis in presence of SSR180711; conditions: in vivo, 1 h; summary of the method: as §1
Liver [16] = test: Biodistribution in CD1 mouse liver at 200 to 300 kBq, iv measured at 5 mins by gamma counting analysis; conditions: in vivo; summary of the method: as §4
Blood [17] = test: Biodistribution in CD1 mouse blood at 200 to 300 kBq, iv measured at 60 mins by gamma counting analysis; conditions: in vivo, 1 h; summary of the method: as §3
Spleen [18] = test: Biodistribution in CD1 mouse spleen at 200 to 300 kBq, iv measured at 60 mins by gamma counting analysis; conditions: in vivo, 1 h; summary of the method: as §4
Liver [19] = test: Biodistribution in CD1 mouse liver at 200 to 300 kBq, iv measured at 60 mins by gamma counting analysis; conditions: in vivo, 1 h; summary of the method: as §4
Liver [20] = test: Biodistribution in CD1 mouse liver at 200 to 300 kBq, iv measured at 15 mins by gamma counting analysis; conditions: in vivo, 0.25 h; summary of the method: as §4

O=C(Oc1ccc(Br)cc1)N1CCN2CCC1CC2 [SSR180711]
Drug uptake (Pancreas): 2.96 % ID/g | Drug uptake (Mus musculus [1]): 2.75 % ID/g | Drug uptake (Heart): 2.96 % ID/g | Drug uptake (Lung [2]): 4.41 % ID/g | Drug uptake (Mus musculus [3]): 16.1 % ID/g | Drug uptake (Stomach [4]): 7.29 % ID/g | Drug uptake (Mus musculus [5]): 11 % ID/g | Drug uptake [6]: 152 % ID/g | Drug uptake (Liver [7]): 6.45 % ID/g | Drug uptake [8]: 123 % ID/g | Drug uptake (Femur): 1.48 % ID/g | Drug uptake (Lung [9]): 10.8 % ID/g | Drug uptake (Muscle tissue [10]): 1.02 % ID/g | Drug uptake (Stomach [11]): 3.92 % ID/g | Drug uptake (Blood [12]): 1.6 % ID/g | Drug uptake (Kidney): 10.4 % ID/g | Drug uptake (Lung [13]): 8.48 % ID/g | Drug uptake (Urinary bladder): 2.19 % ID/g | Drug uptake (Muscle tissue [14]): 1 % ID/g | Drug uptake (Spleen [15]): 7.53 % ID/g | Drug uptake (Liver [16]): 6.29 % ID/g | Drug uptake (Blood [17]): 0.78 % ID/g | Drug uptake (Spleen [18]): 7.46 % ID/g | Drug uptake (Liver [19]): 7.79 % ID/g | Drug uptake (Liver [20]): 9.39 % ID/g
